Measured values published in ChEMBL document CHEMBL1138353, “Facile stereospecific synthesis and biological evaluation of (S)- and (R)-2-amino-2-methyl-4-[123I]iodo-3-(E)-butenoic acid for brain tumor imaging with single photon emission computerized tomography” (J Med Chem, 2007).

Experiments:
9L [1] = test: Drug uptake per 10^6 cells in rat 9L cells after 30 mins; format: ADME, cell-based; settings: 0.5 h
Method in brief: (§1)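 Cultured rat 9L gliosarcoma cells incubated 30 min with 131I-labelled tracer, with or without A-type inhibitor N-MeAIB or L-type inhibitor BCH. Uptake expressed as percent of initial dose per 1 × 10^6 cells, normalized for dose and cell number. Inhibition compared to control by one-way ANOVA; SD shown.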

9L [2] = test: Drug uptake per 10^6 cells in rat 9L cells after 30 mins assessed as uptake inhibition in presence of N-methyl-alpha-aminoisobutyric acid relative to control; format: ADME, cell-based; parameters: scale not given: the % may be the effect or the level left; settings: 0.5 h; method in brief: as §1
Blood [3] = test: Biodistribution in 9L cells bearing Fischer 344 rat blood at 15 to 30 uCi, iv after 30 mins; format: ADME, organism-based; settings: in vivo, 0.5 h
Method in brief: (§2)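 Male Fischer 344 rats (125–175 g) bearing intracranial 9L gliosarcoma implants; radioiodinated tracer (123I for S, 131I for R) purified in saline, given intravenously. Tissues harvested at 30, 60 or 120 min, radioactivity expressed as %ID/g (thyroid per organ). Groups: S study 5 rats per time; R study 5 at 30 min, 4 at 60 and 120 min.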

Blood [4] = test: Biodistribution in 9L cells bearing Fischer 344 rat blood at 15 to 30 uCi, iv after 60 mins; format: ADME, organism-based; settings: in vivo, 1 h; method in brief: as §2
Blood [5] = test: Biodistribution in 9L cells bearing Fischer 344 rat blood at 15 to 30 uCi, iv after 120 mins; format: ADME, organism-based; settings: in vivo, 2 h; method in brief: as §2
Heart [6] = test: Biodistribution in 9L cells bearing Fischer 344 rat heart at 15 to 30 uCi, iv after 30 mins; format: ADME, organism-based; settings: in vivo, 0.5 h; method in brief: as §2
Heart [7] = test: Biodistribution in 9L cells bearing Fischer 344 rat heart at 15 to 30 uCi, iv after 60 mins; format: ADME, organism-based; settings: in vivo, 1 h; method in brief: as §2
Heart [8] = test: Biodistribution in 9L cells bearing Fischer 344 rat heart at 15 to 30 uCi, iv after 120 mins; format: ADME, organism-based; settings: in vivo, 2 h; method in brief: as §2
Lung [9] = test: Biodistribution in 9L cells bearing Fischer 344 rat lung at 15 to 30 uCi, iv after 30 mins; format: ADME, organism-based; settings: in vivo, 0.5 h; method in brief: as §2
Lung [10] = test: Biodistribution in 9L cells bearing Fischer 344 rat lung at 15 to 30 uCi, iv after 60 mins; format: ADME, organism-based; settings: in vivo, 1 h; method in brief: as §2
Lung [11] = test: Biodistribution in 9L cells bearing Fischer 344 rat lung at 15 to 30 uCi, iv after 120 mins; format: ADME, organism-based; settings: in vivo, 2 h; method in brief: as §2
Liver [12] = test: Biodistribution in 9L cells bearing Fischer 344 rat liver at 15 to 30 uCi, iv after 30 mins; format: ADME, organism-based; settings: in vivo, 0.5 h; method in brief: as §2
Liver [13] = test: Biodistribution in 9L cells bearing Fischer 344 rat liver at 15 to 30 uCi, iv after 60 mins; format: ADME, organism-based; settings: in vivo, 1 h; method in brief: as §2
Liver [14] = test: Biodistribution in 9L cells bearing Fischer 344 rat liver at 15 to 30 uCi, iv after 120 mins; format: ADME, organism-based; settings: in vivo, 2 h; method in brief: as §2
Pancreas [15] = test: Biodistribution in 9L cells bearing Fischer 344 rat pancreas at 15 to 30 uCi, iv after 30 mins; format: ADME, organism-based; settings: in vivo, 0.5 h; method in brief: as §2
Pancreas [16] = test: Biodistribution in 9L cells bearing Fischer 344 rat pancreas at 15 to 30 uCi, iv after 60 mins; format: ADME, organism-based; settings: in vivo, 1 h; method in brief: as §2
Pancreas [17] = test: Biodistribution in 9L cells bearing Fischer 344 rat pancreas at 15 to 30 uCi, iv after 120 mins; format: ADME, organism-based; settings: in vivo, 2 h; method in brief: as §2
Spleen [18] = test: Biodistribution in 9L cells bearing Fischer 344 rat spleen at 15 to 30 uCi, iv after 30 mins; format: ADME, organism-based; settings: in vivo, 0.5 h; method in brief: as §2
Spleen [19] = test: Biodistribution in 9L cells bearing Fischer 344 rat spleen at 15 to 30 uCi, iv after 60 mins; format: ADME, organism-based; settings: in vivo, 1 h; method in brief: as §2
Spleen [20] = test: Biodistribution in 9L cells bearing Fischer 344 rat spleen at 15 to 30 uCi, iv after 120 mins; format: ADME, organism-based; settings: in vivo, 2 h; method in brief: as §2
Kidney [21] = test: Biodistribution in 9L cells bearing Fischer 344 rat kidney at 15 to 30 uCi, iv after 30 mins; format: ADME, organism-based; settings: in vivo, 0.5 h; method in brief: as §2
Kidney [22] = test: Biodistribution in 9L cells bearing Fischer 344 rat kidney at 15 to 30 uCi, iv after 60 mins; format: ADME, organism-based; settings: in vivo, 1 h; method in brief: as §2
Kidney [23] = test: Biodistribution in 9L cells bearing Fischer 344 rat kidney at 15 to 30 uCi, iv after 120 mins; format: ADME, organism-based; settings: in vivo, 2 h; method in brief: as §2
Muscle tissue [24] = test: Biodistribution in 9L cells bearing Fischer 344 rat muscle at 15 to 30 uCi, iv after 30 mins; format: ADME, organism-based; settings: in vivo, 0.5 h; method in brief: as §2
Muscle tissue [25] = test: Biodistribution in 9L cells bearing Fischer 344 rat muscle at 15 to 30 uCi, iv after 60 mins; format: ADME, organism-based; settings: in vivo, 1 h; method in brief: as §2
Muscle tissue [26] = test: Biodistribution in 9L cells bearing Fischer 344 rat muscle at 15 to 30 uCi, iv after 120 mins; format: ADME, organism-based; settings: in vivo, 2 h; method in brief: as §2
Brain [27] = test: Biodistribution in 9L cells bearing Fischer 344 rat brain at 15 to 30 uCi, iv after 30 mins; format: ADME, organism-based; settings: in vivo, 0.5 h; method in brief: as §2
Brain [28] = test: Biodistribution in 9L cells bearing Fischer 344 rat brain at 15 to 30 uCi, iv after 60 mins; format: ADME, organism-based; settings: in vivo, 1 h; method in brief: as §2
Brain [29] = test: Biodistribution in 9L cells bearing Fischer 344 rat brain at 15 to 30 uCi, iv after 120 mins; format: ADME, organism-based; settings: in vivo, 2 h; method in brief: as §2
Rattus norvegicus [30] = test: Biodistribution in 9L cells bearing Fischer 344 rat tumor at 15 to 30 uCi, iv after 30 mins; format: ADME, organism-based, Neoplasm; settings: in vivo, 0.5 h; method in brief: as §2
Rattus norvegicus [31] = test: Biodistribution in 9L cells bearing Fischer 344 rat tumor at 15 to 30 uCi, iv after 60 mins; format: ADME, organism-based, Neoplasm; settings: in vivo, 1 h; method in brief: as §2
Rattus norvegicus [32] = test: Biodistribution in 9L cells bearing Fischer 344 rat tumor at 15 to 30 uCi, iv after 120 mins; format: ADME, organism-based, Neoplasm; settings: in vivo, 2 h; method in brief: as §2
Bone [33] = test: Biodistribution in 9L cells bearing Fischer 344 rat bone at 15 to 30 uCi, iv after 30 mins; format: ADME, organism-based, Bone element; settings: in vivo, 0.5 h; method in brief: as §2
Bone [34] = test: Biodistribution in 9L cells bearing Fischer 344 rat bone at 15 to 30 uCi, iv after 60 mins; format: ADME, organism-based, Bone element; settings: in vivo, 1 h; method in brief: as §2
Bone [35] = test: Biodistribution in 9L cells bearing Fischer 344 rat bone at 15 to 30 uCi, iv after 120 mins; format: ADME, organism-based, Bone element; settings: in vivo, 2 h; method in brief: as §2
Testes [36] = test: Biodistribution in 9L cells bearing Fischer 344 rat testes at 15 to 30 uCi, iv after 30 mins; format: ADME, organism-based, Testis; settings: in vivo, 0.5 h; method in brief: as §2
Testes [37] = test: Biodistribution in 9L cells bearing Fischer 344 rat testes at 15 to 30 uCi, iv after 60 mins; format: ADME, organism-based, Testis; settings: in vivo, 1 h; method in brief: as §2
Testes [38] = test: Biodistribution in 9L cells bearing Fischer 344 rat testes at 15 to 30 uCi, iv after 120 mins; format: ADME, organism-based, Testis; settings: in vivo, 2 h; method in brief: as §2
Thyroid gland [39] = test: Biodistribution in 9L cells bearing Fischer 344 rat thyroid at 15 to 30 uCi, iv after 30 mins; format: ADME, organism-based; settings: in vivo, 0.5 h; method in brief: as §2
Thyroid gland [40] = test: Biodistribution in 9L cells bearing Fischer 344 rat thyroid at 15 to 30 uCi, iv after 60 mins; format: ADME, organism-based; settings: in vivo, 1 h; method in brief: as §2
Thyroid gland [41] = test: Biodistribution in 9L cells bearing Fischer 344 rat thyroid at 15 to 30 uCi, iv after 120 mins; format: ADME, organism-based; settings: in vivo, 2 h; method in brief: as §2
Nucleic Acid [42] = test: Ratio of drug level in tumor to brain in 9L cells bearing Fischer 344 rat at 15 to 30 uCi, iv after 30 mins; format: ADME, organism-based; settings: in vivo, 0.5 h
Method in brief: (§3)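 Intracranial 9L gliosarcoma in male Fischer 344 rats (125–175 g). The 123I-labelled (S) or 131I-labelled (R) tracer was given iv in saline. Tumor and normal brain %ID/g were measured at 30, 60 or 120 min, and the ratio was taken from these. Groups were 5 per time for S, and 5/4/4 for R.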

Nucleic Acid [43] = test: Ratio of drug level in tumor to brain in 9L cells bearing Fischer 344 rat at 15 to 30 uCi, iv after 60 mins; format: ADME, organism-based; settings: in vivo, 1 h; method in brief: as §3
Nucleic Acid [44] = test: Ratio of drug level in tumor to brain in 9L cells bearing Fischer 344 rat at 15 to 30 uCi, iv after 120 mins; format: ADME, organism-based; settings: in vivo, 2 h; method in brief: as §3

In the case of `C[C@](N)(/C=C/[123I])C(=O)O`, the Drug uptake (9L [1]) is reported as 0.35 %ID, the Activity (9L [2]) is reported as 85% and the Drug uptake (Blood [3]) is reported as 1.33 % ID/g. For the same compound, the Drug uptake (Blood [4]) was 1.22 % ID/g, the Drug uptake (Blood [5]) was 1.03 % ID/g and the Drug uptake (Heart [6]) was 1.31 % ID/g. It also gave a Drug uptake (Heart [7]) of 1.4 % ID/g, a Drug uptake (Heart [8]) of 1.2 % ID/g and a Drug uptake (Lung [9]) of 1.24 % ID/g. For the same compound, the Drug uptake (Lung [10]) was 1.41 % ID/g, the Drug uptake (Lung [11]) was 0.98 % ID/g and the Drug uptake (Liver [12]) was 1.62 % ID/g. It also gave a Drug uptake (Liver [13]) of 1.62 % ID/g, a Drug uptake (Liver [14]) of 1.27 % ID/g and a Drug uptake (Pancreas [15]) of 11.9 % ID/g. The Drug uptake (Pancreas [16]) was 10.7 % ID/g, the Drug uptake (Pancreas [17]) was 7.7 % ID/g and the Drug uptake (Spleen [18]) was 1.54 % ID/g. For the same compound, the Drug uptake (Spleen [19]) was 1.73 % ID/g, the Drug uptake (Spleen [20]) was 1.08 % ID/g and the Drug uptake (Kidney [21]) was 24 % ID/g. It also gave a Drug uptake (Kidney [22]) of 22.9 % ID/g, a Drug uptake (Kidney [23]) of 18.4 % ID/g and a Drug uptake (Muscle tissue [24]) of 1.35 % ID/g. The Drug uptake (Muscle tissue [25]) was 1.7 % ID/g, the Drug uptake (Muscle tissue [26]) was 1.26 % ID/g and the Drug uptake (Brain [27]) was 0.058 % ID/g. For the same compound, the Drug uptake (Brain [28]) was 0.091 % ID/g, the Drug uptake (Brain [29]) was 0.096 % ID/g and the Drug uptake (Rattus norvegicus [30]) was 4.7 % ID/g. The Drug uptake (Rattus norvegicus [31]) was 6.81 % ID/g, the Drug uptake (Rattus norvegicus [32]) was 6.84 % ID/g and the Drug uptake (Bone [33]) was 0.51 % ID/g. It also gave a Drug uptake (Bone [34]) of 0.74 % ID/g, a Drug uptake (Bone [35]) of 0.64 % ID/g and a Drug uptake (Testes [36]) of 0.49 % ID/g. The Drug uptake (Testes [37]) was 0.58 % ID/g, the Drug uptake (Testes [38]) was 0.64 % ID/g and the Drug uptake (Thyroid gland [39]) was 0.16 %ID/organ. For the same compound, the Drug uptake (Thyroid gland [40]) was 0.24 %ID/organ, the Drug uptake (Thyroid gland [41]) was 0.18 %ID/organ and the Ratio (Nucleic Acid [42]) was 81. For the same compound, the Ratio (Nucleic Acid [43]) was 75 and the Ratio (Nucleic Acid [44]) was 71.
